Assay outcomes (PubChem BioAssay)
Not all results are given here.
PGC1a Ac signal – raises PGC1a acetylation signal in U2OS cells. U2OS PGC1a acetylation AlphaScreen, overnight. AID 651723. 350,000 tested, 0.21% active. activation, % at 15.6 µM;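 active means every replicate reaching activation of at least 50%, whatever the mean replicate activation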;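 further: hits raise the AlphaScreen acetylation signal above neutral controls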
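System: flag-PGC1a/GCN5 U2OS cells / Input: 7000 cells/well / Compound: single test concentration per compound / Incubation: overnight compound treatment, 37 °C / Technique: AlphaScreen on lysates with anti-acetyl-lysine antibody, acceptor and donor beads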
Hits are given with their value.

What do the screens show for `CS(=O)(=O)c1nc(-c2ccccc2)cc(C(F)(F)F)n1`?
PGC1a Ac signal: inactive

Results for Cc1ccc(-c2cc(C(=O)N3CCOCC3)c3ccccc3n2)o1 ?
PGC1a Ac signal: inactive

Results for Cc1ccccc1NC(=O)/C(C#N)=C\c1cc(C)n(-c2ccc(C(=O)O)cc2)c1C ?
PGC1a Ac signal: inactive

Results for COc1ccc(NC(=O)N[C@@H]2CC[C@H](CCn3cc(-c4ccccc4F)nn3)O[C@@H]2CO)cc1 ?
PGC1a Ac signal: inactive

Results for O=[N+]([O-])c1ccc(Oc2cccc(F)c2)c2ccncc12 ?
PGC1a Ac signal: inactive

Results for Clc1ccc2nc(COc3ccccc3)[nH]c2c1 ?
PGC1a Ac signal: 88.9

Results for CC1=Nc2ccccc2N=C(NC(=O)CN2CCN(c3ccccc3)CC2)C1c1ccccc1 (stereo not drawn) ?
PGC1a Ac signal: inactive

Results for CC1CCCN(Cc2c(O)ccc3c(=O)c(-c4nc5ccccc5s4)c(N)oc23)C1 (stereo not drawn) ?
PGC1a Ac signal: 62

How did Cc1ccccc1Oc1cc(-n2ncc(Cl)c(Cl)c2=O)ncn1 do in these assays?
PGC1a Ac signal: inactive

How did CC1CCCN(Cc2c(O)ccc3c4c(c(=O)oc23)CCCC4)C1 (stereo not drawn) do in these assays?
PGC1a Ac signal: inactive

What do the screens show for `O=C(Cc1ccccn1)N[C@H]1CC[C@H](CCn2cc(-c3ccccc3)nn2)O[C@@H]1CO`?
PGC1a Ac signal: 76

Results for CC(C)(C)c1ccc(-n2nc(C#N)c(Cl)cc2=O)cc1 ?
PGC1a Ac signal: inactive

How did Cc1ccc(Nc2nc(C)cc(C)c2C(N)=O)c(C)c1 do in these assays?
PGC1a Ac signal: inactive

Results for O=C(N/N=C/c1ccc2c(c1)OCO2)c1cc(-c2ccc(F)cc2)nc2ccccc12 ?
PGC1a Ac signal: inactive

Results for FC(F)(F)c1ccc(Cl)c(-n2c(-c3cc(-c4ccco4)[nH]n3)n[nH]c2=S)c1 ?
PGC1a Ac signal: inactive

How did Cc1cc(Cl)ccc1OCC(=O)Nc1cccc(S(=O)(=O)NC2=NCCCCC2)c1 do in these assays?
PGC1a Ac signal: inactive

Results for O=C(N/N=C/c1ccc([N+](=O)[O-])o1)c1cc2ccccc2o1 ?
PGC1a Ac signal: 329.5

What do the screens show for `CC(C)(C)NCCC(O)c1cc(C(F)(F)F)nc2c(C(F)(F)F)cccc12` (stereo not drawn)?
PGC1a Ac signal: 70.0

Results for O=C(c1ccco1)N(Cc1ccc([N+](=O)[O-])cc1)c1ccc(Br)cc1 ?
PGC1a Ac signal: 58

How did COc1cc(C(C)=O)ccc1OCC(O)CN1CCN(c2ccc(C)c(C)c2)CC1 (stereo not drawn) do in these assays?
PGC1a Ac signal: inactive

How did Cc1ccc(-c2ccc3c(c2)O[C@@H](CN(C)C(=O)C2CCCCC2)[C@H](C)CN([C@H](C)CO)S3(=O)=O)cc1 do in these assays?
PGC1a Ac signal: inactive

How did CCSc1nnc(NC(=O)CSC2=NCCS2)s1 do in these assays?
PGC1a Ac signal: inactive

How did CN(C)c1ccc(/C=N/N(CCC#N)C2=NS(=O)(=O)c3ccccc32)cc1 do in these assays?
PGC1a Ac signal: inactive

How did Cc1ccc(N2CCN(CC(O)COC3CCCCC3)CC2)cc1 (stereo not drawn) do in these assays?
PGC1a Ac signal: 82.0

How did Cc1c(CNCCc2ccc(Cl)cc2)c(C(=O)O)c(C)n1-c1ccccc1 do in these assays?
PGC1a Ac signal: inactive

How did Cc1ccc(S(=O)(=O)C(C#N)c2nc3ccccc3nc2N2CCCC2)cc1 (stereo not drawn) do in these assays?
PGC1a Ac signal: inactive

Results for O=S(=O)(/C(=C\c1ccc(C(F)(F)F)cc1)c1nc2ccccc2[nH]1)c1ccccc1 ?
PGC1a Ac signal: inactive

How did CCC(=O)N(C)C[C@@H]1Oc2ncc(C#CCc3ccccc3)cc2C(=O)N([C@H](C)CO)C[C@@H]1C do in these assays?
PGC1a Ac signal: inactive

What do the screens show for `O=S(=O)(N[C@@H]1CC[C@@H](CCNS(=O)(=O)c2ccccc2Cl)O[C@H]1CO)c1ccccc1`?
PGC1a Ac signal: inactive

How did COc1ccc(/C=C/c2cc(-c3ccc(C)cc3)o[n+]2C)cc1 do in these assays?
PGC1a Ac signal: 121

How did C=CCN=C1S/C(=C/c2ccc([N+](=O)[O-])cc2)C(=O)N1CC=C do in these assays?
PGC1a Ac signal: inactive

How did Cc1cc(C)n2c(SCC(=O)NCc3ccco3)nnc2n1 do in these assays?
PGC1a Ac signal: 62.5

Results for O=C(O)c1cc(-c2ccc3c(c2)OCO3)nc2ccccc12 ?
PGC1a Ac signal: 93.3

Results for Cc1c(NC(=O)COC(=O)c2ccccc2O)c(=O)n(-c2ccccc2)n1C ?
PGC1a Ac signal: inactive

How did Cn1cnc(S(=O)(=O)N2C[C@@H](O)COC[C@H]3O[C@H](CC(=O)NCc4cc(F)cc(F)c4)CC[C@@H]32)c1 do in these assays?
PGC1a Ac signal: inactive

Results for COc1ccc(C#Cc2cnc3c(c2)C(=O)N([C@H](C)CO)C[C@H](C)[C@H](CN(C)S(=O)(=O)c2cccs2)O3)cc1OC ?
PGC1a Ac signal: 61

What do the screens show for `CC(C)NC(=O)NCC[C@@H]1CC[C@H](NS(=O)(=O)c2ccc(-c3ccccc3)cc2)[C@@H](CO)O1`?
PGC1a Ac signal: 65
